GPR7 antagonist: GPR7 receptor antagonists, primary screen, cell-based, fluorescence, single concentration; inhibition, % at 4.4 µM; Neuropeptides B/W receptor type 1 (Homo sapiens), P48145; hit rate 1.1% among 290,000; AID 1861, 2009; GPR7-expressing cells, fluorescence antagonist assay; in the data active = inhibition above about 16%, passing the limit was not always enough;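 note: cells stimulated with the agonist NPW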
Target sequence (P48145 whole entry, looked up): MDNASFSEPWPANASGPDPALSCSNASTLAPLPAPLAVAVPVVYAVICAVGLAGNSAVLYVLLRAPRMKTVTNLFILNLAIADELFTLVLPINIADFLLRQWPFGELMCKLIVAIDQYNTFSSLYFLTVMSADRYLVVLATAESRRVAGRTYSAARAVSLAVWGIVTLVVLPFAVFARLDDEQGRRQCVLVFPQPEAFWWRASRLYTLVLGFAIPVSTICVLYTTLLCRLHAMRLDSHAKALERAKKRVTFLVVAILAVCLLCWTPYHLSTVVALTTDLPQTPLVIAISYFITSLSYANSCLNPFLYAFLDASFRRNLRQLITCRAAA
GalR3 antag: GalR3 antagonists in HEK293 cells, primary screen, cell-based, fluorescence readout | hit rate 0.44% among 360,000 | HEK293 GalR3-CNG cAMP membrane potential fluorescence; galR3 body fused to GalR1 C-terminus | Galanin receptor type 3 (Homo sapiens), O60755 | AID 651719, 2012 | inhibition, % at 3 µM;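 active = inhibition above the screen-wide average plus 3 SD, cut at about 13% in these data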;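 note: forskolin and galanin both at EC90 stimulate the cells; cAMP rise reported by CNG channel membrane potential dye signal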
Target sequence (O60755 1-299 limits assumed): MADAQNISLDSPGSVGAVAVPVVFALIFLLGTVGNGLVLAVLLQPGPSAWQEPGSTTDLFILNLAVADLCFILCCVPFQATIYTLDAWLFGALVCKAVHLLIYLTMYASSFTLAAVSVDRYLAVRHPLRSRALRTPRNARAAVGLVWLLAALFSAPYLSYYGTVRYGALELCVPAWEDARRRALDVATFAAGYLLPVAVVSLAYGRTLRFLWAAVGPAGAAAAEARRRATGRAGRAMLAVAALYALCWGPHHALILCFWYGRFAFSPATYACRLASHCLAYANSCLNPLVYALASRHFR
OX1R antag-1: OX1R (HCRTR1) antagonists, primary screen, fluorescence, CHO/OX1R cells, Fluo-8 calcium, orexin A; Fluo-8 calcium fluorescence; inhibition, % at 5 µM; hit rate 0.43% among 330,000; AID 434989, 2010;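 active = inhibition above its plate's threshold, mean inhibition of all tested compounds on the plate plus 3 SD, cut at about 37% in these data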
OX1R antag-2: antagonists of human orexin 1 receptor (OX1R); Orexin/Hypocretin receptor type 1 (Homo sapiens), O43613; OX1R-expressing cells, FRET antagonist read-out; inhibition, % at 6.6 µM; hit rate 1.8% among 330,000; AID 485270, 2010; in the data active = inhibition mostly above about 38%, no sharp cut-off; inactive = mostly below about 40%
CHO parental Ca: ATP-evoked calcium signal inhibitors, parental CHO, primary screen, counter-screen for OX1R antagonist project, cell-based, fluorescence, Fluo-8 calcium dye. parental CHO-K1, ATP-induced calcium, Fluo-8 fluorescence. inhibition, % at 5.6 µM. hit rate 0.63% among 330,000. AID 463079, 2010;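 active = inhibition above that plate's mean sample inhibition plus 3 SD, cut at about 26% in these data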
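Assay system – parental CHO cells · Reagent – ATP stimulus · Detection – intracellular calcium via Fluo-8 no-wash fluorescent dye · Evaluation – percent inhibition of ATP-evoked calcium rise, normalized to controls · Controls – ATP wells versus no-ATP DMSO wells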
Large screens that a line does not name were inactive. Hits are enriched below; roughly 3.1% of the tested compounds scored in any of these assays.

CCN(C(=O)CSc1nc2cc(Cl)ccc2c(=O)n1Cc1ccco1)C1CCS(=O)(=O)C1 (stereo not given)	none
O=C(COC(=O)/C=C/c1cnc2ccccc2n1)NCC(F)(F)F	none
Cc1cc2nc(C3CCCN(C(=O)NCc4ccccc4)C3)[nH]c2cc1C (stereo not given)	OX1R antag-2 60.6
O=C1/C(=N\S(=O)(=O)c2cccs2)C([n+]2cccc(Cc3ccccc3)c2)=C([O-])c2ccccc21	OX1R antag-2 48, CHO parental Ca 51 (no result: GalR3 antag)
CN(C)NC(=O)c1ccc([N+](=O)[O-])s1	OX1R antag-2 66.8
CC1=NN(c2ccccc2)C(=O)/C1=C/C=C/C=C/N(C)C	OX1R antag-2 73
N#Cc1ccc(C(=O)Nc2ccc([N+](=O)[O-])cc2)c(F)c1	none
N#CCC(=O)N/N=C/c1cc(-c2ccccc2)n(-c2ccc(Cl)cc2)c1-c1ccccc1	OX1R antag-2 104
O=[N+]([O-])c1ccc2cn[nH]c2c1	OX1R antag-2 49 (no result: GalR3 antag)
COc1ccc(CNC(=O)COC(=O)c2cc(-c3cccs3)nc3ccccc23)cc1OC	OX1R antag-2 47.9
COc1ccc(NC(=O)/C(Cl)=C(/Cl)S(=O)(=O)Cc2ccc(C)cc2)cn1	GPR7 antagonist 24.1 (no result: GalR3 antag, OX1R antag-1, OX1R antag-2, CHO parental Ca)
O=C1NCN(c2ccccc2)C12CCN(CCCC(c1ccc(F)cc1)c1ccc(F)cc1)CC2	OX1R antag-1 39.9 (no result: GalR3 antag)
CCCn1nnnc1NCc1ccccc1Cl	none
Cc1ccsc1C1C=C(c2cccc(Br)c2)Nc2ncnn21 (stereo not given)	OX1R antag-1 45.4 (no result: GalR3 antag)
O=S(=O)(NCc1csc(-c2cccnc2)n1)c1ccc(Br)cc1	OX1R antag-2 38
S=c1nc(Cc2ccc(Cl)cc2)[nH]c2ccccc12	GalR3 antag 13
Nc1nc2cc3c(cc2cc1C(=O)NCc1cccnc1)OCO3	none (no result: GPR7 antagonist, OX1R antag-1, OX1R antag-2, CHO parental Ca)
Cc1ccc(C(=O)N2CCC[C@@H]2C(=O)N2CCC[C@H]2C(=O)NCc2ccccc2)cc1	none (no result: GPR7 antagonist, OX1R antag-1, OX1R antag-2, CHO parental Ca)
Cc1cccc(/N=C/c2sc3ccccc3c2O)n1	none
O=C(NNC(=O)c1cc(-c2cccnc2)nc2ccccc12)Nc1ccc(Cl)cc1	CHO parental Ca 59
CC(C)CC(=O)N1CCN(S(=O)(=O)c2ccc(C3CCCCC3)cc2)CC1	none (no result: GPR7 antagonist)
COc1ccc(OC)c(NC(=O)NCCc2c[nH]c3ccccc23)c1	none (no result: OX1R antag-1, OX1R antag-2, CHO parental Ca)
O=C(CN1C(=O)CSc2ccc(S(=O)(=O)N3CCOCC3)cc21)NCCc1ccccc1	none (no result: GPR7 antagonist, OX1R antag-1, OX1R antag-2, CHO parental Ca)
Cc1ccccc1NC(=O)c1nn(C)c(C(=O)Nc2ccccc2C)c1[N+](=O)[O-]	none
C=CC[C@H](CC(=O)N(CCO)Cc1ccccc1)C(=O)N[C@H](COC(=O)[C@@H](CC=C)CC(=O)OC(C)(C)C)c1ccccc1	none (no result: GPR7 antagonist)
CCN1CCN(c2ccc(Nc3ccnc4ccccc34)cc2)CC1	OX1R antag-2 30 (no result: GPR7 antagonist)
CN(C)c1ccc(/C=C/C(=O)c2ccccc2O)cc1	CHO parental Ca 38
NS(=O)(=O)c1ccc(NC(=O)CN2CCN(S(=O)(=O)c3ccc(F)cc3)CC2)cc1	none
CC1(C(=O)Nc2ccc(Cl)c(Cl)c2)CCN1C(=O)C1CCCCC1 (stereo not given)	none (no result: GPR7 antagonist, OX1R antag-1, OX1R antag-2, CHO parental Ca)
Cc1ccc(C)c(C(=O)OCC(=O)Nc2cccc(S(=O)(=O)N3CCCCC3)c2)c1	OX1R antag-1 54 (no result: GPR7 antagonist)
O=C(O)Cc1csc2ccccc12	none
Cc1ccc(NC(=O)C(C)N2C(=O)c3ccccc3C2=O)cc1S(=O)(=O)N1CCOCC1 (stereo not given)	none (no result: OX1R antag-1, OX1R antag-2, CHO parental Ca)
O=C(CNC(=O)c1cccs1)N=Nc1c(O)[nH]c2ccc([N+](=O)[O-])cc12	OX1R antag-2 40.8
CCCc1cc(C(=O)N/N=C/c2cccn2C)cs1	none
Cc1csc2c(N3CCN(S(=O)(=O)c4ccc(Cl)cc4)CC3)ncnc12	none
c1ccc2c(c1)CCN(c1ncnc3c1[nH]c1ccccc13)C2	OX1R antag-1 80.4, OX1R antag-2 80.5, CHO parental Ca 66.3 (no result: GPR7 antagonist)
C[C@]12CCC3c4ccc(OCC(=O)O)cc4CCC3C1CCC2=O (stereo not given in full)	GPR7 antagonist 21.6
COc1ccccc1C(=O)C1Nc2ccccc2-c2nnc(SC)nc2O1 (stereo not given)	OX1R antag-2 50.2
CCn1c(SCC(=O)c2cc(C)n(CC3CCCO3)c2C)nc2ccccc21 (stereo not given)	OX1R antag-2 77
Cc1cccc(-n2c(C)nc3c(cnn3-c3ccc(F)cc3)c2=O)c1	CHO parental Ca 35.5
Cc1cc2occ(CC(=O)N(C)CC(=O)Nc3ccccc3Cl)c2cc1C	OX1R antag-2 54 (no result: GPR7 antagonist)
O=C(NCCCCCCCN1CCCCCCC1)C(C1CCCCC1)C1CCCCC1	none (no result: GPR7 antagonist, OX1R antag-1, OX1R antag-2, CHO parental Ca)
Cc1csc(NC(=O)c2ccc3ccccc3n2)n1	none
Cc1ccc(S(=O)(=O)N2[C@@H](c3ccc(Cl)cc3)C(C(=O)O)=CC[C@H]2c2ccc(C(C)C)cc2)cc1	none (no result: GPR7 antagonist)
COCCNc1nnc(SCC(=O)NNC(=O)c2ccc([N+](=O)[O-])cc2)s1	OX1R antag-2 58.8 (no result: GPR7 antagonist)
CC(C)OC(=O)NCCOC(=O)Nc1ccccc1Cl	none
O=C(CC1SC(=Nc2ccccc2)N(CCCO)C1=O)Nc1ccc(Cl)cc1 (stereo not given)	OX1R antag-1 77, CHO parental Ca 66 (no result: GalR3 antag)
Cc1ccc(C)c(-n2c3nc(=O)n(C)c(=O)c-3cc3ccccc32)c1	OX1R antag-2 63.0
O=C(Nc1nc(-c2cccs2)c(C(=O)C(F)(F)F)s1)c1ccco1	none
COc1ccccc1C(=O)NC(=O)COC(=O)CNC(=O)c1ccccc1F	none (no result: GPR7 antagonist)
O=C(Cn1nc(C(=O)O)c2ccccc2c1=O)Nc1cccc(S(=O)(=O)N2CCCCCC2)c1	OX1R antag-1 43, CHO parental Ca 32 (no result: GPR7 antagonist)
COC(=O)c1cc2ccccc2oc1=O	none
CCOC(=O)c1nn(-c2ccc(Cl)cc2)c(=O)c(C#N)c1C	OX1R antag-2 50
COc1ccc(C(=O)Oc2ccc[nH]c2=O)cc1	none
NC1=NC(c2ccccc2C(F)(F)F)N(c2ccc(F)c(Cl)c2)C(N)=N1 (stereo not given)	none
COc1ccc(CN2CCC(n3nccc3NC(=O)CCOc3ccccc3)CC2)cc1C	none
Cc1ccc(S(=O)(=O)N2CCN(C(=O)COC(=O)c3cnc(C)cn3)CC2)c(C)c1	none (no result: GPR7 antagonist)
CC(=O)N1CCc2cc(Br)cc(S(=O)(=O)NCCCN(C)Cc3ccccc3)c21	none
CCn1c(Cn2nnc(-c3ccccc3)n2)nnc1SCC(=O)Nc1cccc(C)c1C	OX1R antag-2 77
Cc1cc(C)c(S(=O)(=O)N2CCC(C(=O)NCc3ccc(Cl)cc3Cl)CC2)c(C)c1	none
Cn1cc(CN2CCC(CO)(CCCc3ccccc3)CC2)c(-c2ccccc2)n1	none
O=[N+]([O-])c1cc(Oc2cccnc2)cc([N+](=O)[O-])c1	OX1R antag-2 74.6

Screens (PubChem)
